Hits are enriched below; roughly 2.9% of the tested compounds scored in any of these assays.
Apaf1 inhib: blocks human Apaf-1 apoptosome activity. O14727. reconstituted apoptosome caspase-3 activity, DEVD-Rh110 fluorescence. inhibition, % at 20 µM. 330,000 tested, 0.71% active; active means inhibition of at least 40% at 20 µM;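 further: plate controls were DMSO wells for no effect and DEVD-CHO caspase inhibitor wells for full effect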
Target sequence (O14727 whole entry, looked up): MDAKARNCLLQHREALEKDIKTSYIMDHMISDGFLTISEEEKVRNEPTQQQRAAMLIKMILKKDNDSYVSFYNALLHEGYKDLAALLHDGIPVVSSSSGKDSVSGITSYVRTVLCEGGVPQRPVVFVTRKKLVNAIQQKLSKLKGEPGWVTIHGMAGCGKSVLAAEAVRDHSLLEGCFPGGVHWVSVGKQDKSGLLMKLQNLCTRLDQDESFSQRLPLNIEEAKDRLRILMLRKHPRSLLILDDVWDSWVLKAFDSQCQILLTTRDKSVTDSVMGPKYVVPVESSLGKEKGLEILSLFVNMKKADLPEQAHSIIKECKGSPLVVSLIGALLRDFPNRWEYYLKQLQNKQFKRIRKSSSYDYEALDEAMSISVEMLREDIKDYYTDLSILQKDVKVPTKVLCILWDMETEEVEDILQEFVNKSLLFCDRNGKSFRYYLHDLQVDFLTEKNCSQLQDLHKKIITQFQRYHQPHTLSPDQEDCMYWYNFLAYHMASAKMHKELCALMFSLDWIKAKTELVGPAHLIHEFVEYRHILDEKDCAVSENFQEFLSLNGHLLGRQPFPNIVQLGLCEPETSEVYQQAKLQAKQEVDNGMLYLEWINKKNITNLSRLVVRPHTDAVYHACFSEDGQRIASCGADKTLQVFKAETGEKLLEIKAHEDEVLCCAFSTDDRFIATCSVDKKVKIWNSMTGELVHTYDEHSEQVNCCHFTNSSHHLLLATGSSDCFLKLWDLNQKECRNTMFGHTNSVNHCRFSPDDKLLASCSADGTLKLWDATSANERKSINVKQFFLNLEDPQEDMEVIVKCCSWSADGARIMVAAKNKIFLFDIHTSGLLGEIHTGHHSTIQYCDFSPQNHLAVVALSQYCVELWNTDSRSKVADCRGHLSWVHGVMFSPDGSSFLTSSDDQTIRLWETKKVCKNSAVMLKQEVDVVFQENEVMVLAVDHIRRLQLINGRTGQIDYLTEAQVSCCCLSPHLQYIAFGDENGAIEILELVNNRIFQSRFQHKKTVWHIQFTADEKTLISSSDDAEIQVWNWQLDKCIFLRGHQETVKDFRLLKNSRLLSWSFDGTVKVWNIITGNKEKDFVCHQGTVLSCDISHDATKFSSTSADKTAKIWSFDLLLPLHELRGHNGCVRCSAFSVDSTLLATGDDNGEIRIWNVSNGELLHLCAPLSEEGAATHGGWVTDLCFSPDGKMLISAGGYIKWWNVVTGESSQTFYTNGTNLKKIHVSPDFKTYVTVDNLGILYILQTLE
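System: Apoptosome proteins | Medium: Hepes pH 7.5 with detergent and BSA | Also added: Cytochrome c trigger plus (Z-DEVD)2-Rh110 caspase-3 substrate | Incubation: 30 min compound preincubation, 50 min activation, room temperature | Detection: Rhodamine 110 fluorescence at Ex 480/Em 540 nm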
EBNA-1 inhibitor: blocks EBNA-1 binding to DNA; EBNA-1 DNA binding, fluorescence polarization; inhibition, % at 14.8 µM; 300,000 tested, 0.34% active; AID 1950; in the data active means inhibition above about 28%
ZTA counter: blocks Epstein-Barr virus ZTA, an EBNA-1 counter-screen | P03206 | ZTA-DNA binding, fluorescence polarization | inhibition, % at 11 µM | 320,000 tested, 0.15% active | AID 2234; in the data active means inhibition above about 33%
M18AAP inhibitor: blocks P. falciparum M18 aspartyl aminopeptidase | 290,000 tested, 1.2% active | recombinant PfM18AAP, H-Glu-NHMec fluorogenic cleavage | inhibition, % at 7.35 µM;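 active means inhibition above the campaign mean inhibition over all tested compounds plus 3 SD, cut at about 28% in these data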;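 further: 0% = plate median of test compound wells and 100% = 2 mM ZnCl2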
UBC13 polyUb: inhibitors of human UBC13 polyubiquitin chain formation; P61088; TR-FRET; inhibition, % at 20 µM; 330,000 tested, 0.47% active; AID 485273; in the data active means inhibition above about 45%, passing the limit was not always enough
PfGluPho inh: PfG6PD (Plasmodium falciparum) enzyme inhibition. PfGluPho enzyme, NADPH resazurin-diaphorase fluorescence. inhibition, % at 20 µM. 350,000 tested, 0.78% active;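 active means inhibition reaching at least a set limit at 20 µM in the primary screen, cut at about 59% in these data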;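 further: 0% = DMSO wells with substrate and 100% = DMSO wells lacking glucose-6-phosphate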
PfGluPho conf: confirmation of Plasmodium falciparum G6PD inhibitors. 2,400 tested, 34% active. recombinant PfGluPho, NADPH-diaphorase-resazurin fluorescence. shares compounds with PfGluPho inh. inhibition, % at 20 µM;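 active means inhibition of at least 50% at 20 µM in any single replicate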;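 further: 0% = DMSO with substrate and 100% = DMSO lacking glucose-6-phosphate substrate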
Diaph ctr 10uM: diaphorase inhibition or oxidation at 10 uM NADPH. shares compounds with PfGluPho inh. 820 tested, 39% active. inhibition, % at 20 µM. AID 504862. diaphorase-coupled resazurin reduction, fluorescence, NADPH 10 uM;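 active means average inhibition reaching 50% or more with the compound at 20 µM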;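 further: resorufin red fluorescence formed as diaphorase reduces resazurin using NADPH; 0% = DMSO with enzyme and 100% = DMSO without enzyme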
Diaphorase 30uM: diaphorase inhibition or oxidation at 30 uM NADPH | shares compounds with PfGluPho inh | Diaphorase/resazurin coupled assay, resorufin fluorescence | inhibition, % at 20 µM | 820 tested, 29% active | AID 504863;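 active means inhibition averaging 50% or more, tested at 20 µM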;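 further: 0% = DMSO with enzyme and 100% = DMSO wells lacking diaphorase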
The depositor's hits bear a star; i = inactive; . = no result given.

SMILES	Apaf1 inhib	EBNA-1 inhibitor	ZTA counter	M18AAP inhibitor	UBC13 polyUb	PfGluPho inh	PfGluPho conf	others
Cc1ccc(-n2c(SCC(=O)Nc3cc(C)on3)nc3c(c2=O)SC(C)C3)cc1 (stereo unspecified)	-3	-8	-10	-6	-7	84*	31
CCC(C)[C@H]1CNCCN1CCc1cccc2ccccc12 (stereo partly specified)	8	9	-18	.	16	1	.
O=C(NCc1ccccc1Br)C1CCCO1 (stereo unspecified)	0	-1	11	-2	4	5	.
COc1ccc(/C=C(/NC(=O)c2ccco2)C(=O)NCc2ccco2)cc1OC	3	-5	-13	11	-11	-12	.
CCO[C@@H]1OC(C(=O)NCc2ccccc2)=C[C@H](c2ccccc2)[C@H]1CCCO	9	6	-9	1	10	0	.
CN(C(=O)c1cc2c(cc1Br)OCO2)c1cccc2ccccc12	.	.	.	.	.	-6	.
Cn1ncc(Br)c1C(=O)N/N=C/c1cccc(OC2CSC2)c1	3	-1	6	1	9	115*	91*	Diaph ctr 10uM=91*;Diaphorase 30uM=81*
O=S(=O)(c1ccccc1)N1CCN=C1SCc1cccc(Cl)c1	14	4	-25	-5	13	82*	43
Cc1ccccc1OCC(=O)N/N=C/c1ccc(Sc2nc3ccccc3s2)o1	21	3	2	0	-2	123*	59*	Diaph ctr 10uM=44;Diaphorase 30uM=44
CNC(=O)/C(C#N)=C\c1ccc(CNS(=O)(=O)c2ccccc2)o1	5	-2	-7	-1	-12	3	.
O=C1C(=NO)CCc2ccccc21	.	.	.	.	.	62*	29
Cc1ccc2nc(-c3ccc(SCC(=O)N4CCc5ccccc54)nc3)[nH]c2c1	4	7	18	0	-5	59	12
CC(C)Cc1ccc(CN2CCCC(NC(=O)c3cccc(-n4cnnc4)c3)C2)cc1 (stereo unspecified)	12	11	4	-1	-5	-6	.
[O-]/[N+](=C\c1ccccc1)c1ccc(Br)cc1	1	.	2	.	-21	84*	91*	Diaph ctr 10uM=72*;Diaphorase 30uM=38
Cc1cc(NC(=O)CN2C(=O)NC(CC(C)C)C2=O)ccc1Br (stereo unspecified)	15	.	-6	.	-4	-11	.
COc1ccc(CNC(=O)CN(C(=O)c2csnn2)c2ccc(F)cc2)cc1	1	11	0	-4	-1	-7	.
CCCC(=O)Nc1sc(Cc2ccccc2)c(C)c1C(N)=O	2	3	-4	15	10	59*	25
O=C(/C=C/C(Cl)(Cl)Cl)Nc1ccc(Cl)cc1	.	.	.	.	.	96*	18
O=C(COC(=O)CSc1ccc([N+](=O)[O-])cc1)NCCCc1ccccc1	18	2	-6	-6	-6	66*	-9
O=C(Nn1cnnc1)c1ccc(Cl)cc1[N+](=O)[O-]	-16	1	-9	25	0	-4	.
Cc1cc(C(=O)Nn2cnnc2)cs1	-11	6	3	26	15	-8	.
O=C(O)/C=C/C(=O)Nc1ccc(Oc2ccccc2)cc1	-3	-7	-6	-11	1	-4	.
COc1ccc(S(=O)(=O)Oc2ccc3ccccc3c2)cc1	7	-9	-7	4	-5	0	.
CCC(c1ccc(O)c(O)c1)C(CC)c1ccc(O)c(O)c1 (stereo unspecified)	.	.	.	.	.	78*	57*	Diaph ctr 10uM=8;Diaphorase 30uM=3
CCC(C)C(N)C1=NC(C(=O)N[C@@H](CC(C)C)C(=O)N[C@H](CCC(=O)[O-])C(=O)N[C@H](C(=O)N[C@H]2CCCCNC(=O)[C@H](CC(N)=O)NC(=O)[C@@H](CC(=O)[O-])NC(=O)[C@H](Cc3cnc[nH]3)NC(=O)[C@@H](Cc3ccccc3)NC(=O)[C@H]([C@@H](C)CC)NC(=O)[C@@H](CCCN)NC2=O)[C@@H](C)CC)CS1.[Zn+2] (stereo partly specified)	.	.	.	.	.	64*	26
SMILES	Apaf1 inhib	EBNA-1 inhibitor	ZTA counter	M18AAP inhibitor	UBC13 polyUb	PfGluPho inh	PfGluPho conf	others
CCN1CCN(C(=O)/C=C/c2ccc(C)o2)CC1	-11	11	13	-10	-5	22	.
CCN(C(=S)Nc1cccnc1)c1ccccc1	2	10	-15	1	-10	7	.
Cc1ccc(N)cc1O	1	.	-8	.	-1	65*	37
Cc1cc(C)nc(N(C#N)Cc2cccc(Cl)c2)n1	0	4	4	0	11	-29	.
COc1ccc(O)c(/C=c2/sc3nc4cc(C)c(C)cc4n3c2=O)c1	12	.	.	7	-15	68*	33
COc1ccc(S(=O)(=O)N2CCC(O)(c3cccnc3)CC2)cc1OC	-8	-2	2	-1	4	-11	.
Cc1cc(C(=O)CSc2nnc(C3CC3)n2C2CC2)c(C)n1C(C)C	-8	.	3	.	-7	43	19
COc1cc(/C=C2\SC(c3ccc(C)cc3)=NC2=O)cc(OC)c1O	-13	11	26	17	-103	75*	53*	Diaph ctr 10uM=7;Diaphorase 30uM=13
CN(C(=S)Nc1cccnc1)c1ccc(O)cc1	.	6	21	23	.	67*	2
CC(Nc1cc(N2CCN(S(=O)(=O)N(C)C)CC2)ccc1[N+](=O)[O-])c1ccccc1 (stereo unspecified)	20	0	-3	-2	7	88*	23
COc1cc(/C=C/C(=O)c2ccc([N+](=O)[O-])o2)ccc1O	4	-1	0	.	-36	77*	60*	Diaph ctr 10uM=40;Diaphorase 30uM=35
Cc1cc(NC(=O)CSc2nnc3ccc(-c4ccc(F)cc4)nn23)no1	1	-20	-8	.	11	-2	.
Cc1c(-c2ccc(OCCN3CCCCC3)cc2)c(=O)oc2ccc3ccccc3c12	.	.	.	.	.	4	.
COC(=O)/C(=N/Nc1ccccc1)N1CCCc2ccccc21	2	-3	-5	4	-2	48	11
O=c1c2cc([N+](=O)[O-])ccc2sn1-c1ccccc1	.	.	.	.	.	121*	105*	Diaph ctr 10uM=12;Diaphorase 30uM=17
Cc1ccc(-c2ccc(/C=N/NC(N)=S)o2)cc1	25	-1	3	-3	-17	62*	16
O=C(CSc1ncn[nH]1)Nc1ccccc1Sc1ccc(Cl)cc1	7	-2	-14	4	4	110*	68*	Diaph ctr 10uM=59*;Diaphorase 30uM=57*
Cn1c(=O)c2[nH]c(CCCCCCCc3nc4ccccc4[nH]3)nc2n(C)c1=O	.	.	.	.	.	3	.
Cc1cccc(NC(=O)c2ccc(N3CCOCC3)c([N+](=O)[O-])c2)n1	-22	3	13	-8	-18	70*	19
O=C(/C=C/c1ccco1)N1CCN(S(=O)(=O)/C=C/c2ccccc2)CC1	-7	3	18	3	16	9	.
